This passage reports IC50 and Ki results from ChEMBL document CHEMBL1156669, “Aldehyde dehydrogenase inhibitors: alpha,beta-acetylenic N-substituted aminothiolesters are reversible growth inhibitors of normal epithelial but irreversible apoptogens for cancer epithelial cells from human prostate in culture” (Eur J Med Chem, 2008).

Test [1] deals with DU-145. Description: Growth inhibition of human DU145 cells administered after 3 days. Type of test: functional, cell-based. The following applies: DU-145, 72 h. In short, it runs like this:
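DU145 in RPMI 1640 with 10% FCS; 1 × 10⁵ cells per well in 24-well plates, compound added 4 h after seeding. After 3 days the adherent sheet was washed twice with PBS and harvested in 0.14 M NaOH, and protein content measured. IC50 is the mean of three experiments.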

Test [2] concerns the target Aldehyde dehydrogenase 1 (Saccharomyces cerevisiae). Briefly: Inhibition of ALDH1.
For test [3], the system named is BaF3. Description: Induction of apoptosis in mouse BAF3 cells overexpressing bcl2. The format is functional, cell-based.
The nature of test [4]: Growth inhibition of HPEN cells administered after 3 days. Type of test: cell-based. The note with it: Homo sapiens, 72 h. The essentials: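 HPENC in PrEGM with supplement and 10% FCS; 1 × 10⁵ cells per well in 24-well plates, compound added 4 h after seeding once adhered. After 3 days, growth read as protein content. IC50 is the mean of three experiments.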

pIC50, pKi: −log10 of the molar value.

As for `CSC(=O)C#CC(C)(C)N1CCc2ccccc21`, the pIC50 in test [1] is 5.15.

`CN(C)C(=S)C#CC(C)(C)N1CCOCC1`: the pIC50 in test [1] was 4.00.

The compound `CSC(=O)C#CC(C)(C)N1CCCCC1` showed a pIC50 in test [1] of 4.66.

In turn, `CSC(=O)C#CC(C)(C)N` had a pKi in test [2] of 3.55. The compound further gave a pIC50 in test [3] of 5.40.

As to `CSC(=O)C#CC(C)(C)N1CCCC1`, the pIC50 in test [1] is 5.17.

`CSC(=O)C#CC(C)(C)N(C)CCc1ccccc1` showed a pIC50 in test [1] of 5.22.

Compound `CSC(=O)C#CC(C)(C)N(Cc1ccccc1)Cc1ccccc1` gave a pIC50 in test [1] of 5.15.

Take `CSC(=O)C#CC(C)(C)[N+](C)(C)C`: the pIC50 in test [1] is under 3.22; in test [4] it was 3.23.
